Source: PubChem BioAssay (several laboratories)
TAG inh: triacylglycerol accumulation inhibition. actives 0.66% (n = 230,000). inhibition, % at 12.5 µM. AID 651582. H9c2 cells, Nile Red lipid (TAG) fluorescence; cells loaded with 200 µM oleic acid;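 active means pattern-corrected inhibition of lipid staining of at least 50% with the nuclear-stain viability signal not falling by more than 50%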
aDG glyco up: alpha-DG glycosylation activation | Pro5-aDG cells, alpha-DG glycosylation AlphaScreen (IIH6); 0% Pro5, 100% B10-LARGE cell signal | activation, % at 10 µM | actives 0.22% (n = 360,000);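 active means activation of at least 8% versus controls, or a plate z-score of at least 8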;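 further: Pro5 are CHO cells carrying HIG-tagged alpha-DG that lacks glycosylation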
NTR1 agonist: agonists of human neurotensin receptor NTR1; P30989; NTR1-U2OS beta-arrestin-GFP spot imaging, agonist mode; activation, % at 20 µM; actives 0.17% (n = 330,000);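 active means activation at or above 40% of the spot to cytoplasm intensity ratio, with at least 20 cells analyzed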
Tb MetRS inh: Trypanosoma brucei MetRS inhibition. purified T. brucei MetRS, ATP depletion, Kinase-Glo luminescence. inhibition, % at 11.9 µM. actives 0.4% (n = 360,000). AID 624268;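 active means inhibition above a per-plate cutoff of the control wells' mean inhibition plus 3 SD, cut at about 5.5% in these data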
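Dosing: 11.9 µM compound single dose, 0.9% DMSO; Assay system: purified T. brucei MetRS enzyme; Measured by: Kinase-Glo luciferase luminescence reporting remaining unconsumed ATP; Schedule: 15 min plus 2 h at 25 °C.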
MC4R antagonist: blocks human MC4R cAMP signaling | MC4R-expressing cells, MTII-stimulated cAMP, LANCE TR-FRET | inhibition, % at 6.5 µM | actives 0.48% (n = 360,000) | AID 540295;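 active means inhibition above its plate's cutoff, the mean of tested wells on that plate plus 3 SD, cut at about 29% in these data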
Target sequence (P32245 whole entry, looked up): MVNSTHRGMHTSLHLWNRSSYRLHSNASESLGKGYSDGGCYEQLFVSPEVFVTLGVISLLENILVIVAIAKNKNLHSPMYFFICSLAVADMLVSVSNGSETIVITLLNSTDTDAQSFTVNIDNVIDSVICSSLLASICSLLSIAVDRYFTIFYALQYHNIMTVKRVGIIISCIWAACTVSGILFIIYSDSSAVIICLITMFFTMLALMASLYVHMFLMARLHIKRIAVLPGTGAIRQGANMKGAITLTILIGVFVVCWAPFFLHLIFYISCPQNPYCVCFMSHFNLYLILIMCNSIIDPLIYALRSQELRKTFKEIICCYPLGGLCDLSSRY
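material = U2OS cells stably expressing human melanocortin 4 receptor (MC4R) | also added = Melanotan II challenge | dosing = single nominal compound dose of 6.5 µM | detection = TR-FRET with Eu-cAMP and labeled anti-cAMP, 671 nm | replication = singlicate | timing = compound 30 min, challenge 1 h, detection 1 h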
MC4R ag barr: agonists of human melanocortin 4 receptor (MC4R) beta-arrestin; P32245; U2OS MC4R beta-arrestin complementation, luminescence; percent of melanotan II response, DMSO zero; activation, % at 8.9 µM; actives 0.98% (n = 360,000); AID 540308;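 active means activation above a per-plate cutoff, the mean activation of sample wells on that plate plus 3 SD, cut at about 8% in these data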
U2OS cAMP counter: counter-screen for MC4R antagonists: nonselective cAMP signaling inhibitors | shares compounds with MC4R antagonist | parental U2OS, forskolin cAMP, LANCE TR-FRET | inhibition, % at 6.5 µM | actives 26% (n = 1,600) | AID 602193;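 active means mean inhibition over triplicates above the low-control well mean plus 3 SD, set per campaign, cut at about 13% in these data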;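 further: signal is single emission at 671 nm which falls as cellular cAMP rises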
MC4R cAMP antag: human MC4R cAMP antagonism confirmation; shares compounds with MC4R antagonist; MC4R-expressing cells, MTII-stimulated cAMP, TR-FRET; inhibition, % at 6.5 µM; actives 27% (n = 1,600); AID 602195; in the data active means inhibition above about 29%
A number is an active result. Sampled rows, rich in hits. Any-hit rate of the full collection: about 2.4%.

COc1ccc(-c2cc(C3CCN(Cc4ccc([N+](=O)[O-])cc4)CC3)[nH]n2)cc1 was read as aDG glyco up inactive, NTR1 agonist inactive, Tb MetRS inh inactive, MC4R antagonist inactive and MC4R ag barr inactive.
O=C1/C(=C/c2ccc([N+](=O)[O-])cc2)C=C(c2ccccc2)N1c1ccc(O)cc1 was read as aDG glyco up inactive, NTR1 agonist inactive, Tb MetRS inh inactive, MC4R antagonist 32, MC4R ag barr inactive, U2OS cAMP counter inactive and MC4R cAMP antag inactive.
`CC(C)OC(=O)CNc1n[nH]c(=S)[nH]c1=O` gave TAG inh inactive, aDG glyco up inactive, Tb MetRS inh inactive, MC4R antagonist 41, MC4R ag barr inactive, U2OS cAMP counter inactive and MC4R cAMP antag inactive.
C[C@@H]1CN([C@H](C)CO)C(=O)CCCn2nncc2CO[C@H]1CN(C)Cc1cccc(C(F)(F)F)c1 was read as TAG inh inactive, aDG glyco up inactive, Tb MetRS inh inactive, MC4R antagonist inactive and MC4R ag barr inactive.
`CCOC(=O)[C@]12CCC=C1N(Cc1cccc3ccccc13)C(=O)[C@H](CC(=O)N1CCOCC1)C2` gave aDG glyco up inactive and Tb MetRS inh inactive.
Screening C[C@@H]1CCCCO[C@H](CN(C)C(=O)Nc2ccc(F)cc2)[C@@H](C)CN([C@H](C)CO)C(=O)c2cc(NC(=O)c3ccccc3)ccc2O1 returned TAG inh inactive, aDG glyco up inactive, Tb MetRS inh inactive, MC4R antagonist inactive and MC4R ag barr inactive.
O=C(NCCOc1ccccc1Cl)c1ncn[nH]1 was read as TAG inh inactive, aDG glyco up inactive, NTR1 agonist inactive, Tb MetRS inh inactive, MC4R antagonist 30, MC4R ag barr inactive, U2OS cAMP counter inactive and MC4R cAMP antag inactive.
CCCCN(C(C)=O)c1c(CC)nc2ccc(C(=O)NCCOc3ccc(OC)cc3)cn12 was read as TAG inh inactive, aDG glyco up inactive, Tb MetRS inh inactive, MC4R antagonist inactive and MC4R ag barr inactive.
For Cc1ccnc(NC(=O)c2cnc(Cl)c(Cl)c2)c1 the results were aDG glyco up inactive, NTR1 agonist inactive, Tb MetRS inh inactive, MC4R antagonist 32, MC4R ag barr inactive, U2OS cAMP counter 18 and MC4R cAMP antag inactive.
For O=C(CNC(=O)c1ccc(Br)o1)NCc1cccc(Cl)c1 the results were TAG inh inactive, aDG glyco up inactive, NTR1 agonist inactive, Tb MetRS inh inactive, MC4R antagonist inactive and MC4R ag barr inactive.
Screening CCOC(=O)Cn1c(=N)n(CCOc2ccc(OC)cc2)c2ccccc21 returned TAG inh inactive, aDG glyco up inactive, NTR1 agonist inactive, Tb MetRS inh inactive, MC4R antagonist inactive and MC4R ag barr inactive.
CCN(c1ccc(OCC(=O)OCC(=O)c2c(N)n(C)c(=O)n(C)c2=O)cc1)S(=O)(=O)c1ccccc1 was read as TAG inh inactive, aDG glyco up inactive, NTR1 agonist inactive, Tb MetRS inh inactive, MC4R antagonist 42, MC4R ag barr inactive, U2OS cAMP counter inactive and MC4R cAMP antag inactive.
`CC(=O)c1cccc(NC(=O)COC(=O)c2ccccc2C)c1` gave aDG glyco up inactive, NTR1 agonist inactive, Tb MetRS inh inactive, MC4R antagonist 38, MC4R ag barr inactive, U2OS cAMP counter inactive and MC4R cAMP antag inactive.
COc1cccc(C(O)c2nc(-c3ccc(OC)nc3)cs2)c1 (centres undefined) was read as TAG inh inactive, aDG glyco up inactive, Tb MetRS inh inactive, MC4R antagonist inactive and MC4R ag barr inactive.
`CN1C(=O)CSc2ccc(NC(=O)N3CCN(c4ccccn4)CC3)cc21` gave aDG glyco up inactive, NTR1 agonist inactive, Tb MetRS inh inactive, MC4R antagonist inactive and MC4R ag barr inactive.
Screening CCc1nc2ccc(C(=O)N3CCN(C(=O)c4ccco4)CC3)cn2c1N(C)C(=O)COc1ccccc1 returned TAG inh inactive, aDG glyco up inactive, Tb MetRS inh inactive, MC4R antagonist inactive and MC4R ag barr inactive.
For O=S(=O)(/C(=C/c1ccc(C(F)(F)F)cc1)c1nc2ccccc2[nH]1)c1ccccc1 the results were aDG glyco up inactive, Tb MetRS inh inactive, MC4R antagonist 35, MC4R ag barr inactive, U2OS cAMP counter 13 and MC4R cAMP antag 48.
Screening N#C/C(=C/c1ccc(N2CCCCC2)o1)C(=O)Nc1ccc2ccccc2c1 returned aDG glyco up inactive, Tb MetRS inh inactive, MC4R antagonist 29, MC4R ag barr inactive, U2OS cAMP counter inactive and MC4R cAMP antag inactive.
CC(=O)Nc1cccc(-c2ccnc3c2CC(C)(C(=O)Nc2ccc(Cl)cc2)O3)c1 (centres undefined) was read as TAG inh inactive, aDG glyco up inactive, Tb MetRS inh inactive, MC4R antagonist inactive and MC4R ag barr inactive.
Cc1cccc(C)c1NC(=O)COc1ccccc1C(=O)Nc1ccc(Br)cn1 was read as aDG glyco up inactive, NTR1 agonist inactive, Tb MetRS inh inactive, MC4R antagonist 33, MC4R ag barr inactive, U2OS cAMP counter 50 and MC4R cAMP antag 91.
COC(=O)C1CCN(C(=O)c2cc3c(=O)n4cccc(C)c4nc3n2Cc2ccccc2)CC1 was read as TAG inh inactive, aDG glyco up inactive, NTR1 agonist inactive, Tb MetRS inh inactive, MC4R antagonist 30, MC4R ag barr inactive, U2OS cAMP counter inactive and MC4R cAMP antag inactive.
For Nc1[nH]nc2ncc3cc4ccccc4nc3c12 the results were TAG inh inactive, aDG glyco up inactive, NTR1 agonist inactive, Tb MetRS inh inactive, MC4R antagonist 28.5, MC4R ag barr inactive, U2OS cAMP counter inactive and MC4R cAMP antag inactive.
